# NadD inh: inhibitors of Staphylococcus aureus NadD; purified NadD enzyme, colorimetric absorbance read-out; inhibition, % at 20 µM; hit rate 0.78% among 360,000; AID 602399; in the data active means inhibition above about 26%
# HCV core dimer: HCV core protein dimerization inhibition; TR-FRET GST/Flag-core106 dimerization, 1536-well; inhibition, % at 5 µM; hit rate 0.33% among 300,000; AID 1899;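 active means inhibition above the mean of all tested compounds plus 3 SD, set per screening campaign, cut at about 45% in these data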
#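 Material: GST/Flag-tagged HCV core106 proteins. Incubation: 4 h, 22.5 °C incubation. Read-out basis: inhibition (%) from 671 over 617 nm ratio. Measured by: TR-FRET, excitation 340 nm, emission 617 and 671 nm.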
# VIM-2 inhibitor: blocks Pseudomonas aeruginosa VIM-2 metallo-beta-lactamase; AID 1527; inhibition, % at 5.6 µM; purified VIM-2, nitrocefin hydrolysis, epi-absorbance fluorescence; hit rate 0.89% among 290,000;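 active means inhibition above the mean of all tested compounds plus 3 SD, cutoff set per screening run, cut at about 7.5% in these data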;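 further: red hydrolysis product quenches plate fluorescence so inhibitors raise well fluorescence; 0% = enzyme with DMSO and 100% = DMSO without enzyme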
# IMP-1 inh: blocks Pseudomonas aeruginosa IMP-1 metallo-beta-lactamase | purified IMP-1, nitrocefin hydrolysis, epi-absorbance fluorescence | inhibition, % at 5.6 µM | hit rate 0.45% among 290,000 | AID 1556;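 active means inhibition above the mean plus 3 SD of all compounds in the same screening run, cut at about 4.5% in these data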;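 further: 0% = IMP-1 with DMSO and 100% = DMSO wells lacking enzyme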
#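 system = purified recombinant IMP-1 beta-lactamase | amount = 0.2 nM IMP-1, as dispensed | medium = HEPES buffer pH 7.1 with ZnSO4 and Brij 35 | times = 25 °C, 15 min preincubation, 25 min reaction | detection = plate fluorescence quenching by hydrolysis product, ex 480/em 530 nm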
# Active calls of the source: *; nt = no result given. Hits are enriched below; roughly 1.9% of the tested compounds scored in any of these assays.
SMILES,NadD inh,HCV core dimer,VIM-2 inhibitor,IMP-1 inh
CC(=O)OCC(O)C1(O)CCC2C3CCC4=CC(=O)CCC4(C)C3C(O)CC21C (stereo not drawn),0.4,nt,nt,nt
C=CCn1c(=NC(=O)c2ccc(S(=O)(=O)N3CCCc4ccccc43)cc2)sc2cc(S(N)(=O)=O)ccc21,24.6,32.1,1.1,0.5
c1ccc2[nH]c(CSc3ncnc4c3oc3ccccc34)nc2c1,7.6,2.5,-1.2,-7.0
O=C(Nc1ccccc1)c1ccc(-c2ccc([N+](=O)[O-])cc2)o1,-5.7,9.0,2.0,5.0*
COc1ccc(CN2CCCC(C(=O)Nc3cccc(-n4cccn4)c3)C2)c(F)c1 (stereo not drawn),-12.6,1.7,2.4,-2.0
COC(=O)c1cc(Sc2cccc(Cl)c2Cl)ccn1,1.2,-1.8,9.2*,-1.6
Cc1ccc(NC(=O)CN(C)C(=O)COc2ccccc2-c2ccccc2)cc1,-8.4,nt,nt,nt
CC1=NN(c2ccc(C)c(C)c2)C(=O)/C1=C\C=C\c1ccc([N+](=O)[O-])o1,10.9,62.7*,1.7,-3.9
C#CCOCCOCCOCCNc1nc(N2CCN(C(=O)CCCCCCCCCCNC(=O)[C@H]([C@@H](C)CC)n3cc(CCCCCN)nn3)CC2)nc(N2CCN(C(=O)CCCCCCCCCCNC(=O)[C@H](CO)n3cc(CCCCCN)nn3)CC2)n1,21.3,6.7,nt,nt
O=C(c1cc2ccccc2oc1=O)N(Cc1ccc2c(c1)OCO2)Cc1ccco1,1.8,0.9,-2.1,6.5*
COc1ccc(-n2c(-c3cccc(C)c3[N+](=O)[O-])n[nH]c2=S)cc1,1.9,-2.4,37.9*,-1.5
O=C(CCSc1nc2ccccc2s1)N/N=C/c1c(O)ccc2ccccc12,30.3*,36.0,-2.2,-2.3
CCC(=O)Nc1cccc(C2=NOC3(C2)C[C@@H](C(N)=O)N(C(=O)C(c2ccccc2)c2ccccc2)C3)c1 (stereo partly drawn),8.0,7.4,nt,nt
O=C(Cc1ccc(NC(=O)C2CCN(C(=O)C3CCC3)CC2)cc1)Nc1cccc(C(=O)N2CCCC2)c1,10.5,nt,nt,nt
CNC(=O)c1c(NC(=O)C2=COCCO2)sc2c1CCCC2,-8.3,5.2,1.5,-0.3
COC(=O)c1cc2c(=O)c3ccccc3oc2nc1C,-8.3,nt,6.2,-3.8
COc1cc(NC(=O)c2ccc(=O)[nH]n2)cc(OC)c1OC,-4.6,-6.3,-2.4,-0.7
Cc1ccc(NC(=O)CSc2nc3ccccc3nc2N2CCOCC2)cc1,6.1,-0.9,-3.1,-0.9
COc1ccc(Cl)cc1NC(=O)Cn1nnc(C(=O)NCc2ccc3c(c2)OCO3)c1N,0.5,5.5,-0.9,17.9*
Cc1ccnc(NC(=O)Nc2ccc(Br)cc2Cl)c1,0.4,-6.8,-0.2,-0.7
Cc1nn(-c2ccccc2)c(OC(=O)c2cccs2)c1S(=O)(=O)c1ccc([N+](=O)[O-])cc1,-4.6,2.8,-0.6,4.8*
Cc1cc(C)n(CC(=O)n2c3ccccc3c3ccccc32)n1,1.1,8.8,1.4,-1.4
C[C@H](CO)N1C[C@H](C)[C@@H](CN(C)S(=O)(=O)c2ccc(F)cc2)Oc2c(NS(=O)(=O)c3ccccc3)cccc2C1=O,0.8,nt,nt,nt
Cc1n[nH]c(=S)n1Cc1ccccc1,-1.7,-4.2,11.3*,-4.5
Cc1ccc(Nc2c3c(nc4ncnn24)CC(C)CC3)cc1 (stereo not drawn),-0.9,1.2,-1.4,-2.2
SMILES,NadD inh,HCV core dimer,VIM-2 inhibitor,IMP-1 inh
C#CCOCCOCCOCCNc1nc(N2CCN(C(=O)CCCCCCCCCCNC(=O)Cn3cc(CCCCCN)nn3)CC2)nc(N2CCN(C(=O)CCCCCCCCCCNC(=O)[C@H]([C@@H](C)CC)n3cc(CCCCN=C(N)N)nn3)CC2)n1,43.3*,-0.1,nt,nt
O=C1NC(=Nc2ccccc2)S/C1=C\c1cccn1-c1ccccc1,37.9*,22.1,-3.0,-4.8
CC(=O)OCCNc1cc(N2CCN(C)CC2)c2noc3c2c1C(=O)c1ccccc1-3,25.2,nt,8.2*,-0.8
Cc1cc(C)n(CC(=O)n2c3c(c4ccccc42)CCCC3)n1,-1.4,-5.1,10.3*,-0.6
CC(=O)N1N=C(c2ccc(Cl)cc2)CC1c1ccco1 (stereo not drawn),-2.0,-5.3,9.9*,-1.2
NC(=S)n1[nH]c(-c2ccc([N+](=O)[O-])cc2)c(N=Nc2ccccc2[N+](=O)[O-])c1=O,64.5*,nt,-2.1,-1.7
Cc1cc(C)nc(NC(=S)Nc2cccc(F)c2)c1,7.4,6.2,-2.2,-2.4
CN(CC(=O)Nc1ccc(Cl)cc1)C(=O)c1sccc1-c1ccccc1,2.9,nt,nt,nt
COc1ccc(CC(=O)Nc2cccc(/C(C)=N/NC(=O)C3(C)CC3(Br)Br)c2)cc1 (stereo not drawn),-1.9,12.6,-2.3,-1.9
C/C(CC(=O)Nc1cc(C)ccn1)=N\NC(=O)c1ccc(C(C)(C)C)cc1,1.8,4.2,-3.7,-1.3
COc1ccc(-c2n[nH]c(=S)n2-c2ccccc2C)cc1,1.5,5.2,8.8*,-1.3
Nc1sc(-c2ccccc2)cc1-c1n[nH]c(=S)n1C1CCCCC1,2.7,-6.5,-2.8,-4.3
CC1=NNC(=O)C1CC(=O)N/N=C/c1sccc1C (stereo not drawn),-6.4,-5.8,-1.6,-1.0
O=C(Nc1ccccc1)c1nnn(Cc2ccccc2)c1NC(=O)C(F)(F)F,-4.9,-0.2,-2.8,-0.9
COc1ccc(NC(=O)CN2C(=O)/C(=C3\SC(=S)N(C4CCS(=O)(=O)C4)C3=O)c3ccccc32)cc1 (stereo not drawn),32.0*,8.2,-1.0,0.1
O=C(CCC(=O)OCc1ccc(Br)cc1)Nc1ccccc1,-11.4,-0.2,1.5,0.8
O=C(O)c1cccc(S(=O)(=O)N(Cc2ccccc2)c2cccc(C(F)(F)F)c2)c1,-1.5,6.6,-0.3,-2.7
COc1ccc(CCNC(=O)c2cc(-c3ccco3)nc3ccccc23)cc1,nt,64.7*,-2.8,-4.0
CCn1c2ccccc2c2nc3ccccc3nc21,2.2,5.4,9.9*,1.9
Cc1ccc([N+](=O)[O-])cc1NC(=S)NC(=O)C(C)(C)C,-5.4,-2.3,3.3,5.1*
CN1CCN(S(=O)(=O)c2ccc(Cl)cc2)CC1,-0.5,-4.3,2.3,1.5
CC(C)C(C(=O)NCC1CCCO1)N(Cc1ccccc1)C(=O)CNS(=O)(=O)c1ccccc1 (stereo not drawn),-6.4,-7.7,-2.0,-1.8
N=c1c(C(=O)NC2CCCCC2)cc2c(=O)n3ccccc3nc2n1Cc1cccnc1,-0.3,-4.4,8.2*,-1.9
COc1cc([N+](=O)[O-])cc(/C=N/NC(=O)C(C)Nc2cccc3ccccc23)c1O (stereo not drawn),48.4*,-11.8,-2.5,-1.5
CCCc1c(-c2ccccc2)ncn1Cc1ccccc1OC,-3.5,nt,nt,nt
SMILES,NadD inh,HCV core dimer,VIM-2 inhibitor,IMP-1 inh
CN(Cc1ccc(C(C)(C)C)cc1)C(=O)c1ccc2c(c1)OCO2,-6.6,nt,nt,nt
Cc1ccc2nc3c(cc(C(=O)NC4CCCCC4)c(=N)n3C3CCCCC3)c(=O)n2c1,3.8,-3.2,5.1,-3.3
C=C(CO)C1Cc2cc(C(C)=O)ccc2O1 (stereo not drawn),-6.1,-2.9,nt,nt
CC(=O)Nc1ccc(NC(=O)CCCSc2nc3ccccc3[nH]2)cc1,1.8,0.2,-3.2,7.8*
CC1(C(=O)NS(=O)(=O)c2cccc(OC(F)F)c2)CCN1C(=O)CC(c1ccccc1)c1ccccc1 (stereo not drawn),3.1,nt,nt,nt
COc1ccccc1N1CCN(C(=O)c2cc3c(=O)n4cccc(C)c4nc3s2)CC1,0.8,5.6,10.3*,0.0
O=C(CSc1nnc(-c2ccc(O)cc2)n1Cc1ccco1)c1cccs1,-3.1,5.1,0.0,2.1

# Screening results (PubChem)
